Experimental data: ChEMBL document CHEMBL4725336, “Anti-cancer potential of (1,2-dihydronaphtho[2,1-b]furan-2-yl)methanone derivatives” (Bioorg Med Chem Lett, 2020)

Legend:
[1] = test system: MDA-MB-468; test: Antiproliferative activity against human MDA-MB-468 cells assessed as inhibition of cell proliferation by MTT assay; assay type: functional; details: read-out: LD50 (the source's name)
In short: (§1)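 MTT proliferation assay; cells exposed to compounds across 0-50 μM; LD50 derived from dose-dependent survival. Triple-negative MDA-MB-468, MDA-MB-231 and 4T1, ER+/PR+ MCF-7, and non-cancerous lung fibroblast WI-38 tested.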

[2] = Selectivity index, ratio of LD50 for human WI-38 cells to LD50 for human MDA-MB-468 cells assessed as inhibition of cell proliferation by MTT assay; assay type: toxicity; details: WI-38 cells and MDA-MB-468 cells, read-out: Selectivity Index
In short: (§2)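 MTT proliferation assay on cells treated with 0–50 μM. LD50 was derived for each cell line, and the selectivity index was calculated as WI-38 LD50 divided by cancer-cell LD50.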

[3] = Selectivity index, ratio of LD50 for human WI-38 cells to LD50 for human MCF7 cells assessed as inhibition of cell proliferation by MTT assay; assay type: toxicity; details: WI-38 cells and MCF7 cells, read-out: Selectivity Index; in short: as §2
[4] = test system: MCF7; test: Antiproliferative activity against human MCF7 cells assessed as inhibition of cell proliferation by MTT assay; assay type: functional; details: read-out: LD50 (the source's name); in short: as §1
[5] = Cytotoxicity against human WI-38 cells assessed as inhibition of cell proliferation by MTT assay; assay type: cell-based; details: read-out: LD50 (the source's name); in short: as §1

Compound	CC50 [1]	selectivity ratio [2]	selectivity ratio [3]	CC50 [4]	CC50 [5]
CCC[C@H]1c2c(ccc3ccccc23)O[C@@H]1C(=O)c1ccccc1	69 µM	1.14	1.07	74 µM	79 µM
O=C(c1ccccc1)[C@H]1Oc2ccc3ccccc3c2[C@@H]1c1ccc2ccccc2c1	23 µM	2.56	2.1	28 µM	59 µM
O=C(c1ccccc1)[C@H]1Oc2ccc3ccccc3c2[C@@H]1C1CCCCC1	46 µM	1.6	1.76	42 µM	74 µM
O=C(c1ccco1)[C@@H]1Cc2c(ccc3ccccc23)O1	34 µM	1.5	1.38	37 µM	51 µM
N#Cc1ccc([C@H]2c3c(ccc4ccccc34)O[C@@H]2C(=O)c2ccccc2)cc1	53 µM	1.35	1.41	51 µM	72 µM
O=C(c1ccccc1)[C@H]1Oc2ccc3ccccc3c2[C@@H]1c1ccc(Cl)cc1	87 µM	1.1	1.05	91 µM	96 µM
O=C(c1ccc(F)cc1)[C@@H]1Cc2c(ccc3ccccc23)O1	27 µM	2	1.86	29 µM	54 µM
O=C(c1ccccc1)[C@H]1Oc2ccc3ccccc3c2[C@@H]1c1ccccc1	72 µM	1.24	1.3	68 µM	89 µM
C[C@H]1c2c(ccc3ccccc23)O[C@@H]1C(=O)c1ccccc1	34 µM	1.88	1.68	38 µM	64 µM
CC(=O)[C@@H]1Cc2c(ccc3ccccc23)O1	22 µM	2.13	1.8	26 µM	47 µM
N#Cc1ccc(C(=O)[C@H]2Oc3ccc4ccccc4c3[C@@H]2c2ccc3ccccc3c2)cc1	54 µM	1.63	1.54	57 µM	88 µM
COc1cc([C@@H]2c3cc4c(cc3[C@@H](O[C@@H]3O[C@@H]5CO[C@@H](C)O[C@H]5[C@H](O)[C@H]3O)[C@H]3COC(=O)[C@H]23)OCO4)cc(OC)c1O [ETOPOSIDE]	27.9 µM	1.06	0.65	45.3 µM	29.6 µM
O=C(c1ccccc1)[C@@H]1Cc2c(ccc3cc(Br)ccc23)O1	32 µM	2.28	1.35	54 µM	73 µM
O=C(c1ccccc1)[C@H]1Oc2ccc3ccccc3c2[C@@H]1c1ccc(O)cc1	81 µM	1.42	1.49	77 µM	115 µM
O=C(c1ccco1)[C@H]1Oc2ccc3cc(Br)ccc3c2[C@@H]1c1ccccc1	68 µM	1.35	1.28	72 µM	92 µM
O=C(c1ccccc1)[C@H]1Oc2ccc3ccccc3c2[C@@H]1c1ccc(Br)cc1	63 µM	1.22	1.37	56 µM	77 µM
COc1cc([C@H]2c3c(ccc4ccccc34)O[C@@H]2C(=O)c2ccccc2)cc(OC)c1OC	88 µM	1.45	1.49	86 µM	128 µM
COc1ccc([C@H]2c3c(ccc4ccccc34)O[C@@H]2C(=O)c2ccccc2)cc1	118 µM	0.7	0.98	84 µM	83 µM
Cc1ccc([C@H]2c3c(ccc4ccccc34)O[C@@H]2C(=O)c2ccccc2)cc1	63 µM	1.14	1.01	71 µM	72 µM
